Bioassay records as filed in PubChem BioAssay.
Only some compounds are listed: those with a hit (about 1.8% of all), similar ones and a draw of the others.
M4 PAM – positive allosteric modulators of human muscarinic M4 receptor; CHO-K1 hM4/Gqi5, Fluo-8 calcium fluorescence, ACh EC20; 0% = ACh EC20, 100% = maximal ACh; activation, % at 3 µM; actives 0.4% (n = 360,000); AID 624126;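 active = activation above its plate's cutoff, the mean activation of sample wells plus 3 SD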
M5 antag – antagonists of human muscarinic M5 receptor (CHRM5) | inhibition, % at 3 µM | actives 0.59% (n = 360,000) | CHO-hM5 cells, Fluo-8 calcium fluorescence, ACh EC80 | P08912;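 active = inhibition above a per-plate cutoff, the mean of that plate's test compounds plus 3 SD, cut at about 27% in these data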;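 note: 0% = acetylcholine EC80 with DMSO and 100% = DMSO without agonist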
Target sequence (P08912 whole entry, looked up): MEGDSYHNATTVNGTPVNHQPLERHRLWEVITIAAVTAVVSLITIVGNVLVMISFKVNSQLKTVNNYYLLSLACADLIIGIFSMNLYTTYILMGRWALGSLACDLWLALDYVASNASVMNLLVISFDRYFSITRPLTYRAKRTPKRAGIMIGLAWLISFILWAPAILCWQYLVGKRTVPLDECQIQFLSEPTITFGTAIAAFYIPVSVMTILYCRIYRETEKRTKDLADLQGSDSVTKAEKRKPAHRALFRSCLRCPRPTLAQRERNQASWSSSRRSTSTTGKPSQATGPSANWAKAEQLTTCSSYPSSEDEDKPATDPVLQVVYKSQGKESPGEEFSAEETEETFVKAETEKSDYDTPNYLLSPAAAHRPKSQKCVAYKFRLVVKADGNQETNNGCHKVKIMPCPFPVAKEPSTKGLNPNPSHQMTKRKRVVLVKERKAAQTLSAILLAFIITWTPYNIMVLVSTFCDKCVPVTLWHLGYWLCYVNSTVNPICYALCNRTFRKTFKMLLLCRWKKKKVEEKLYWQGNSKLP
CHRM5 agonist – CHRM5 agonism in calcium assay | P08912 | CHO-K1 hM5 cells, Fluo-8 calcium fluorescence; 0% DMSO wells, 100% maximal acetylcholine response | activation, % at 3 µM | actives 0.19% (n = 360,000);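 active = activation above the run's mean over test compounds plus 3 SD, cut at about 23% in these data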;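 note: signal is peak over basal fluorescence ratio across the kinetic read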
CHRM5 PAM – positive allosteric modulators of human muscarinic M5 receptor. CHO-K1 hM5, Fluo-8 calcium, ACh EC20 PAM; 0% = ACh EC20, 100% = ACh EC100. AID 624038. actives 0.3% (n = 360,000). activation, % at 3 µM;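 active = activation above the run cutoff, the mean activation of all test compounds plus 3 SD, cut at about 18% in these data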
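Measured by: Fluo-8 calcium fluorescence; material: human M5 receptor in CHO-K1 cells; schedule: Post-acetylcholine fluorescence recording 140 s; benchmarks: low control EC20 acetylcholine (0%), high control EC100 acetylcholine (100%); read-out: Max/basal fluorescence ratio as % of EC20–EC100 ACh window; compound: single dose, 3 µM nominal final test concentration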
CHRM4 antagonist – blocks acetylcholine activation of human M4 receptor; CHO-hM4 cells, ACh EC80, Fluo-8 calcium fluorescence; inhibition, % at 3 µM; actives 0.73% (n = 360,000); AID 624125;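 active = inhibition above its plate's cutoff, the mean inhibition of sample wells plus 3 SD, cut at about 27% in these data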;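 note: 0% = acetylcholine EC80 with DMSO and 100% = DMSO without agonist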
CHRM4 agonist – CHRM4 agonism in calcium assay. CHO-K1 hM4/Gqi5, Fluo-8 calcium fluorescence; vehicle 0%, full acetylcholine response 100%. AID 624127. P08173. actives 0.14% (n = 360,000). activation, % at 3 µM;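 active = activation above the run mean over all test wells plus 3 SD, cut at about 32% in these data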;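 note: peak over basal fluorescence ratio per well then scaled between controls; 0% = DMSO wells and 100% = acetylcholine at EC100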
Starred values were filed as active, the others as inactive.

`COc1ccc(CNC(=O)CSc2nn3c(=O)c(C(C)(C)C)nnc3s2)cc1OC` gave M4 PAM -2.6, M5 antag 0.9, CHRM5 agonist -9.5, CHRM5 PAM -5.0, CHRM4 antagonist -3.1 and CHRM4 agonist 4.2.
For COc1ccc(C(=O)N/N=C/c2ccc(OC)c(COc3c(F)c(F)cc(F)c3F)c2)cc1 the results were M4 PAM -7.5, M5 antag 10.5, CHRM5 agonist -4.9, CHRM5 PAM 1.8, CHRM4 antagonist -4.4 and CHRM4 agonist 4.3.
Screening O=c1c2ccccc2sc2ccc(NCCCN3CCOCC3)cc12 returned M4 PAM 0.0, M5 antag 17.7, CHRM5 agonist 17.9, CHRM5 PAM -10.3, CHRM4 antagonist -14.9 and CHRM4 agonist 32.9*.
`CCN1CCCC1CN(Cc1cc2c(C)cc(C)cc2[nH]c1=O)C(=O)NC1CCCCC1` (configuration not stated) gave M4 PAM -8.6, M5 antag -1.8, CHRM5 agonist -6.0, CHRM5 PAM -0.3, CHRM4 antagonist 35.6* and CHRM4 agonist -0.5.
`Cc1ccc(S(=O)(=O)N(CC(=O)NC2CC3CCC2C3)c2ccccc2)cc1` (configuration not stated) gave M4 PAM -2.3, M5 antag -1.2, CHRM5 agonist -1.3, CHRM5 PAM 1.0, CHRM4 antagonist -5.6 and CHRM4 agonist 0.1.
CC1CCC(NC(=O)C(NC(=O)c2ccccc2)C(C)C)CC1 (configuration not stated) was read as M4 PAM 8.7, M5 antag 7.2, CHRM5 agonist 0.9, CHRM5 PAM -0.2, CHRM4 antagonist -0.8 and CHRM4 agonist -0.2.
`Cn1nc(Cc2cccc3ccccc23)c(C#N)c1N` gave M4 PAM 9.7, M5 antag -3.6, CHRM5 agonist 4.5, CHRM5 PAM 9.5, CHRM4 antagonist 3.5 and CHRM4 agonist 1.1.
`O=C(Nc1cccc(S(=O)(=O)N2CCOCC2)c1)c1ccc(N2CCCC2=O)cc1` gave M4 PAM 8.7, M5 antag -2.0, CHRM5 agonist 0.5, CHRM5 PAM 3.0, CHRM4 antagonist -6.8 and CHRM4 agonist 2.2.
Cc1cc([N+](=O)[O-])nn1CC(=O)Nc1ccccn1 was read as M4 PAM 24.8*, M5 antag 7.7, CHRM5 agonist -3.2, CHRM5 PAM -0.7, CHRM4 antagonist -1.8 and CHRM4 agonist 0.5.
CCN(CC)c1ccc(C=NNc2ccc([N+](=O)[O-])cn2)cc1 was read as M4 PAM -2.8, M5 antag 36.9*, CHRM5 agonist 35.3*, CHRM5 PAM -15.4, CHRM4 antagonist 1.0 and CHRM4 agonist 1.5.
c1csc(CNc2nc(NCC3CCCCC3)c3sccc3n2)c1 was read as M4 PAM -12.6, M5 antag 26.0, CHRM5 agonist 9.7, CHRM5 PAM -5.1, CHRM4 antagonist 27.1* and CHRM4 agonist 19.4.
For CCC(Cc1ccccc1)NC(=O)C1CC1 (configuration not stated) the results were M4 PAM 4.9, M5 antag -3.5, CHRM5 agonist 3.9, CHRM5 PAM 7.6, CHRM4 antagonist 2.7 and CHRM4 agonist 0.4.
`O=C(OCCN1C(=O)c2ccccc2C1=O)c1ccccc1` gave M4 PAM -1.1, M5 antag 2.7, CHRM5 agonist -1.7, CHRM5 PAM -1.8, CHRM4 antagonist 7.4 and CHRM4 agonist 2.2.
`CN(CCO)c1cc(Sc2nc3ccccc3s2)c2nonc2c1[N+](=O)[O-]` gave M4 PAM -13.5, M5 antag 21.0, CHRM5 agonist 1.0, CHRM5 PAM -13.4, CHRM4 antagonist 92.5* and CHRM4 agonist 3.9.
COc1cccc(C(c2nnnn2C2CCCC2)N2CCN(C/C=C/c3ccccc3)CC2)c1OC (configuration not stated) was read as M4 PAM -15.3, M5 antag 71.2*, CHRM5 agonist -7.5, CHRM5 PAM -21.6, CHRM4 antagonist 31.3* and CHRM4 agonist 3.0.
For Cc1ccc(NC(=O)NNC(=O)COc2ccc([N+](=O)[O-])cc2)cc1C the results were M4 PAM 0.3, M5 antag -13.4, CHRM5 agonist -3.0, CHRM5 PAM 1.1, CHRM4 antagonist -4.5 and CHRM4 agonist 1.2.
For COc1ccc(CNC(=O)c2cccc3c(-c4cccc(C(N)=O)c4)coc23)cc1OC the results were M4 PAM -10.0, M5 antag 27.2*, CHRM5 agonist 9.2, CHRM5 PAM -16.6, CHRM4 antagonist 20.8 and CHRM4 agonist 20.9.
For COc1cccc(-c2cnc(C(O)c3ccc(-c4ccccc4)cc3)[nH]2)c1 (configuration not stated) the results were M4 PAM 7.1, M5 antag 1.7, CHRM5 agonist -0.3, CHRM5 PAM -0.3, CHRM4 antagonist 0.3 and CHRM4 agonist 3.9.
CCCOc1ccc(C(=O)NNC(=S)NC(=O)c2ccccc2)cc1 was read as M4 PAM -24.2, M5 antag 25.9, CHRM5 agonist 77.8*, CHRM5 PAM -21.2, CHRM4 antagonist 26.7* and CHRM4 agonist 136.3*.
`Nc1ccc2nc3c(=O)n(CCc4ccccc4)c(=O)[nH]c3nc2c1` gave M4 PAM -17.6, M5 antag 32.7*, CHRM5 agonist 165.2*, CHRM5 PAM -31.4, CHRM4 antagonist 17.7 and CHRM4 agonist 44.9*.
Screening Oc1ccccc1Oc1ncc(Br)c(Cl)n1 returned M4 PAM 4.9, M5 antag -4.3, CHRM5 agonist -7.5, CHRM5 PAM 3.7, CHRM4 antagonist -0.7 and CHRM4 agonist -0.9.
CCCCOc1ccc(N(CC(=O)NCCOC)C(=O)CCC(=O)Nc2ccccn2)cc1 was read as M4 PAM -3.0, M5 antag 3.4, CHRM5 agonist 0.8, CHRM5 PAM 3.7, CHRM4 antagonist 3.2 and CHRM4 agonist 0.2.
`COc1cc(OC)cc(C(=O)NNC(=O)C2CCCC2)c1` gave M4 PAM 0.4, M5 antag -4.0, CHRM5 agonist 0.0, CHRM5 PAM 3.2, CHRM4 antagonist 2.8 and CHRM4 agonist 0.8.
Cc1cc(=O)[nH]c(SCC(=O)Nc2nc(-c3ccccc3)c(-c3ccccc3)o2)n1 was read as M4 PAM 14.3, M5 antag -1.5, CHRM5 agonist -2.2, CHRM5 PAM 3.5, CHRM4 antagonist -6.5 and CHRM4 agonist 0.2.
`CC(C(=O)Nc1ccc2c(c1)OCCO2)N1Cc2ccccc2C1=O` (configuration not stated) gave M4 PAM 3.1, M5 antag 23.5, CHRM5 agonist -4.6, CHRM5 PAM -6.0, CHRM4 antagonist -1.3 and CHRM4 agonist 0.2.
